In article PMC4659844 (Clinical Drug Investigation, 2015):
Like-named read-outs stand apart in the source and are kept apart here.

Legend:
[1] = tested on: healthy Japanese subjects; experiment: Safety and tolerability; format: in vivo, human
How it was run: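 Double-blind, placebo-controlled single 30-min IV infusion (300 ml, in 5 % dextrose with sterile water) of test compound or placebo. Groups: 500 mg, 5 active/1 placebo; 1000 mg, 10 active/2 placebo. Safety was assessed by physical examination, chemistry, hematology, urinalysis, heart rate, blood pressure, respiratory rate, oral temperature, and monitoring of concomitant medications and adverse events, queried on all study days with non-leading questions.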

[2] = format: in vivo, human; conditions: for percentage of total exposure (AUC0–∞) after 7 days / percentage of total exposure (AUC0–∞) after 14 days: based on mean partial AUCs
[3] = tested on: cytochrome P450 (CYP); conditions: background statement, no reference given; cited from earlier work
[4] = cited from earlier work
[5] = tested on: QTc; conditions: cited from earlier work
[6] = 500 mg and 1000 mg single IV infusion, range of the two dose means
[7] = 500 mg single IV infusion, healthy Japanese subjects, range of subjects, n = 5
[8] = 1000 mg single IV infusion, healthy Japanese subjects, range of subjects, n = 10

CN[C@H]1C(=O)N[C@@H]2Cc3ccc(cc3)Oc3cc4cc(c3O[C@@H]3O[C@H](C(=O)O)[C@@H](O)[C@H](O)[C@H]3NC(=O)CCCCCCCCC(C)C)Oc3ccc(cc3Cl)[C@@H](O)[C@@H]3NC(=O)[C@H](NC(=O)[C@@H]4NC(=O)[C@@H](NC2=O)c2cc(cc(O)c2Cl)Oc2cc1ccc2O)c1ccc(O)c(c1)-c1c(O[C@H]2O[C@H](CO)[C@@H](O)[C@H](O)[C@@H]2O)cc(O)cc1[C@@H](C(=O)NCCCN(C)C)NC3=O [Dalbavancin]
tolerability ([1]; 500 mg and 1000 mg as single 30-min infusions, healthy Japanese subjects): well tolerated
serious adverse events, deaths, discontinuations due to a TEAE ([1]; 500 mg and 1000 mg single IV infusion, healthy Japanese subjects): no serious adverse event occurred
investigator-assessed relation of dizziness to study medication ([1]; 500 mg dose group): unlikely to be related
investigator-assessed relation of dyspepsia to study medication ([1]; 500 mg dose group): not related
investigator-assessed relation of rash and diarrhea to study medication ([1]; 1000 mg dose group): possibly related
subjects with at least one TEAE, percentage ([1]; Dalbavancin 500 mg single IV infusion, N = 5): 40%
subjects with at least one TEAE, percentage ([1]; Dalbavancin 1000 mg single IV infusion, N = 10): 30%
clinical laboratory values (chemistry, hematology, urinalysis) ([1]; any dose group, change from baseline): No clinically relevant, abnormal laboratory values were reported
intensity of TEAEs ([1]; subjects receiving dalbavancin in both dose groups (500 mg, 1000 mg)): mild intensity
mean CL across two dose concentrations [2, 6]: 40.5 to 42.2 mL/h
mean Vd across two dose concentrations [2, 6]: 11,301 to 12,182 ml
percentage of total exposure (AUC0–∞) after 7 days ([2]; 500 mg single IV infusion): approximately 47%
percentage of total exposure (AUC0–∞) after 14 days ([2]; 500 mg single IV infusion): ~70%
mean AUC%extrap (percentage of AUC0–∞ obtained by extrapolation) ([2]; 500 mg single IV infusion, healthy Japanese subjects): 9.83%
Vd, range [2, 7]: 11,412–14,205 ml
terminal phase t1/2, range [2, 7]: 182 to 240 h
percentage of total exposure (AUC0–∞) after 7 days ([2]; 1000 mg single IV infusion): approximately 49%
percentage of total exposure (AUC0–∞) after 14 days ([2]; 1000 mg single IV infusion): ~73%
mean AUC%extrap (percentage of AUC0–∞ obtained by extrapolation) ([2]; 1000 mg single IV infusion, healthy Japanese subjects): 8.34%
CL, range [2, 8]: 34.8 to 45.8 mL/h
Vd, range [2, 8]: 8999–13,691 ml
terminal phase t1/2, range [2, 8]: 162 to 220 h
CYP oxidative metabolism [3]: does not undergo cytochrome P450 (CYP) oxidative metabolism
substrate, inhibitor or inducer of CYP isozymes [3]: is not a substrate, inhibitor or inducer of any known CYP-isozyme
terminal half-life (t1/2) [4]: 2 weeks
terminal t1/2 ([4]; studies with follow-up periods as long as 70 days): ≤ 372 h
QTc prolongation [5]: no evidence of QTc prolongation
